Assay outcomes (PubChem BioAssay)
An excerpt weighted towards active compounds, which were near 2.4% of everything screened.
GSTO1 counter = blocks human GSTO1 in RBBP9 counter-screen | recombinant GSTO1, activity-based probe fluorescence polarization | inhibition, % at 5.96 µM | actives 1.1% (n = 300,000) | AID 1974;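 active means inhibition above the campaign mean inhibition plus 3 SD, cut at about 35% in these data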;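 further: 0% = GSTO1-1 with DMSO and 100% = wells lacking GSTO1-1 enzyme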
PAD4 inh = inhibitors of human PAD4; actives 0.41% (n = 330,000); recombinant PAD4, RCA probe fluorescence polarization; Q9UM07; inhibition, % at 6.36 µM;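 active means percent inhibition above a cutoff equal to the mean of all tested compounds plus 3 SD, cut at about 15% in these data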;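 further: 0% = PAD4 with RCA probe and DMSO and 100% = probe without PAD4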
Apaf1 inhib = inhibitors of human Apaf-1 apoptosome; actives 0.71% (n = 330,000); O14727; AID 489030; inhibition, % at 20 µM; reconstituted apoptosome caspase-3 activity, DEVD-Rh110 fluorescence; active means inhibition of at least 40% at 20 µM;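 further: plate controls were DMSO wells for no effect and DEVD-CHO caspase inhibitor wells for full effect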
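Material: biochemical Apaf-1 apoptosome reconstitution. Medium: Hepes buffer, pH 7.5. Also added: cytochrome c activation, bis-DEVD rhodamine 110 substrate. Timing: 30 min compound preincubation, 50 min activation, room temperature. Measured by: rhodamine 110 fluorescence at Ex 480/Em 540 nm.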
TCR CD3 inh = human TCR-CD3 binding inhibition | TAMRA-labeled TCR probe fluorescence, biochemical | inhibition, % at 9.4 µM | actives 0.37% (n = 360,000) | AID 651800; in the data active means inhibition above about 19%;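 further: recombinant mutant TCR 2C K166C tagged with TAMRA read by polarization; 0% = receptor in buffer alone and 100% = receptor with positive control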
SIAE primary = human SIAE inhibition, primary screen; Q9HAT2; SIAE FP-Rh probe binding, fluorescence polarization; inhibition, % at 9.66 µM; actives 0.69% (n = 370,000); AID 1053197;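 active means inhibition above a cutoff: mean of compounds within the control limits plus 3 SD of those, cut at about 17% in these data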;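 further: 0% = plate median of compound wells and 100% = probe without SIAE protein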
Target sequence (Q9HAT2 whole entry, looked up): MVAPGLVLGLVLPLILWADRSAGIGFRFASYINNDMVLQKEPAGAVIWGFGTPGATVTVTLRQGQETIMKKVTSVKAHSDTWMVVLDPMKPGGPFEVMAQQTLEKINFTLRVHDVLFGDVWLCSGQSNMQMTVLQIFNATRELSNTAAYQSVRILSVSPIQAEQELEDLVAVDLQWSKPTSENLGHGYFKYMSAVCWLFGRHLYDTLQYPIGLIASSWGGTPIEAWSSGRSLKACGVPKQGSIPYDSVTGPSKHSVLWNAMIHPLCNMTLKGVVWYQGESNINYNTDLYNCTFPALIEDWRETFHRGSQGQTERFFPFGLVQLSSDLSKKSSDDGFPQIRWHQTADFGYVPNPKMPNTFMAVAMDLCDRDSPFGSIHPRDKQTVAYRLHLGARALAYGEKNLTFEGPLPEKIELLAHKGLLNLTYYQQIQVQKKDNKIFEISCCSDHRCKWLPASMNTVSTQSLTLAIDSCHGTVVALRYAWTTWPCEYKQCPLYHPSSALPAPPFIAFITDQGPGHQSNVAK
TDP2 absorb = blocks human TDP2 phosphodiesterase activity; AID 720702; recombinant TDP2, T5PNP hydrolysis, p-nitrophenol absorbance 415 nm; inhibition, % at 12.8 µM; actives 0.34% (n = 370,000); O95551;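 active means inhibition above the mean of all tested compounds plus 3 SD, set per campaign, cut at about 25% in these data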;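 further: 0% = DMSO with enzyme and 100% = buffer with substrate but no TDP2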
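Assay system: Recombinant human TDP2 | Quantity: 120 nM TDP2 per well | Incubation: 2 h at 37 °C | Signal: Epi absorbance | Evaluation: Percent inhibition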
* marks the source's active call; other numbers are inactive results; / = not tested or not shown.

SMILES	GSTO1 counter	PAD4 inh	Apaf1 inhib	TCR CD3 inh	SIAE primary	TDP2 absorb
C=CC(=O)Nc1ccc(CN2C(=O)N(c3c(Cl)c(OC)cc(OC)c3Cl)Cc3cnc(NCCCCN(CC)CC)nc32)cc1	/	-3.3	62.9*	/	/	/
CNC[C@H](Cc1ccccc1)NC[C@@H](Cc1cccc2ccccc12)NCCc1ccc(C)cc1	6.1	-4.4	48.2*	2.1	-0.3	1.3
Cc1ccc(S(=O)(=O)NCc2ccccc2)cc1C(=O)N1CCCCC1	7.0	0.6	8.7	6.3	2.5	-0.9
O=C(NNC(=O)c1cc2ccccc2cc1O)Nc1ccccc1F	-1.1	-5.6	19.5	13.4	5.0	-2.0
COC(=O)CC1=NN(c2ccccc2)C(=O)/C1=C\c1ccc(OC)cc1	17.8	-17.9	19.8	6.5	7.3	13.3
Cc1ccc(OCC(=O)Nc2ccc3c4c(cccc24)CC3)c(C)c1	1.1	1.1	-14.4	6.3	-1.7	5.9
O=C(CCl)Nc1cn(-c2ccccc2)nc1-c1ccccc1	51.0*	3.7	14.5	4.3	-4.5	2.3
CC(C)c1cc(NC(=O)CCl)on1	104.3*	-0.3	-19.3	-5.6	-4.9	-4.9
O=C(CN1C(=O)NC(c2ccccc2)(c2ccccc2)C1=O)Nc1ccc(N2CCOCC2)cc1	/	6.2	6.4	-0.7	1.2	-2.2
Oc1ccc(N=Cc2cc(Br)c(N3CCOCC3)o2)cc1	33.5	3.6	12.3	31.6*	3.6	0.0
Nc1nnc2cc(Cl)ccc2n1	/	/	/	-2.9	-3.2	4.8
COc1ccc2c(-c3ccc(OCCN4CCOCC4)cc3)c(-c3ccccc3OC)sc2c1	/	3.8	29.0	/	/	/
Cn1c(C(=O)N2CCCC(C(=O)NCCCSC3CCCCC3)C2)cc2sccc21 (stereo not drawn)	3.2	-4.2	23.4	5.1	5.0	-0.8
c1ccc(-c2oc3ncnc(NCCCn4ccnc4)c3c2-c2ccccc2)cc1	37.0*	-1.8	31.1	/	/	/
c1ccc(C2NCCNC2c2ccccc2)cc1 (stereo not drawn)	/	/	/	3.5	4.0	0.9
CN1CCN(Cc2nc3c([nH]2)c(=O)[nH]c(=O)n3C)CC1	36.3*	-0.2	4.7	1.4	12.5	-4.2
CC(C)c1ccc(-c2nc3c([nH]2)c(=O)n(C)c(=O)n3C)cc1	-1.1	5.1	0.7	-4.9	-5.3	6.0
c1ccc(C[C@H]2CNCCN2CCCCC2CCCCC2)cc1	-7.6	-3.2	49.4*	-6.0	7.4	-6.6
C=CCN1C(=O)C(CC(=O)Nc2ccc(OC)cc2)N(Cc2ccco2)C1=S (stereo not drawn)	-7.5	-3.3	-1.9	2.5	-9.6	7.5
COc1cccc(C2CC(=O)Nc3c2c(=O)n(C)c(=O)n3C)c1OC (stereo not drawn)	-3.7	-1.0	2.1	-7.4	1.7	3.7
CCS(=O)(=O)N1Cc2ccccc2CC1C(=O)Nc1nnc(SCc2ccc(C#N)cc2)s1 (stereo not drawn)	-61.2	2.4	16.7	9.8	-5.4	-3.3
CCOc1ccc(C(=O)NCC(=O)N2CCN(C/C=C/c3ccccc3)CC2)cc1OCC	5.7	1.5	21.3	1.0	-6.3	1.7
O=C(O)c1cc(Nc2cc(Cl)c3nonc3c2[N+](=O)[O-])ccc1O	35.9*	6.1	16.0	-7.6	0.8	-12.8
C#CCOCCOCCOCCNc1nc(N2CCN(C(=O)CCCCCCCCCCNC(=O)[C@H](CCCCN)n3cc(C[C@@H](C)CC)nn3)CC2)nc(N2CCN(C(=O)CCCCCCCCCCNC(=O)[C@@H]([C@H](C)O)n3cc(C)nn3)CC2)n1	-11.6	-3.4	57.5*	/	/	/
CCOC(=O)c1ccc(NC(=O)C(C)N2C(=O)c3ccccc3C2=O)cc1 (stereo not drawn)	1.5	-1.1	-14.9	6.0	8.8	1.3
SMILES	GSTO1 counter	PAD4 inh	Apaf1 inhib	TCR CD3 inh	SIAE primary	TDP2 absorb
CCOC(=O)c1nn(-c2ccc(OCC)cc2)c(C)c1C(C)=O	-4.4	-3.2	1.9	5.8	-2.1	9.2
O=c1oc2c(-c3ccc([N+](=O)[O-])cc3)cc(O)cc2s1	78.3*	-1.6	5.9	9.6	5.1	17.8
Cc1cc(C)cc(Nc2nc(-c3ccc(S(=O)(=O)N4CCCC4)cc3)cs2)c1	-8.1	-2.8	3.5	-0.4	22.0*	-2.2
CC(NC(=O)COC(=O)c1ccc([N+](=O)[O-])s1)c1ccccc1 (stereo not drawn)	44.5*	-9.9	6.9	-5.0	-3.5	-4.5
COC/C=C/C1=CC2=CC(=O)C(C)(OC(=O)c3cnc4ccccc4n3)C(=O)C2=CN1c1ccc(CO)cc1 (stereo not drawn)	36.7*	6.7	-0.1	/	/	/
COc1ccc(S(=O)(=O)Nc2cccc3c2O[C@H](CN(C)Cc2ccncc2)[C@@H](C)CN([C@H](C)CO)C3=O)cc1	/	1.4	4.1	-1.0	1.2	9.8
CC(=O)c1c(C)oc2ccc(NS(=O)(=O)c3ccc(O)c(C(=O)O)c3)cc12	4.3	0.8	-2.9	3.5	-3.9	-9.4
COc1ccc(COC(=O)C2=C(C)NC(=O)NC2c2ccc(O)cc2)cc1 (stereo not drawn)	-13.4	-1.4	21.1	1.3	11.5	2.8
CC(=O)NCc1ccc(C(=O)CCl)cc1	50.2*	4.3	-0.7	1.6	6.1	-10.6
CC1OC(CC(=O)O)CC2=C1C(=O)c1c(O)cccc1C2=O (stereo not drawn)	/	/	/	-4.8	6.2	33.8*
O=C(NC1CCCC1)C(c1ccc(F)cc1)N(Cc1ccccc1Cl)C(=O)CCl (stereo not drawn)	72.1*	-0.6	0.1	5.1	9.6	4.4
CC(C)c1ccccc1OCC(=O)N1CCCCCCC1	2.3	-2.1	0.3	0.4	-1.7	-2.9
CC(C)CCN1C(=O)c2cccc3c(N)ccc(c23)C1=O	-0.1	24.0*	11.5	-2.3	14.3	-11.1
CC(=O)Nc1cc(-c2ccccc2N(C)C)cn2c(-c3ccccc3)cnc12	/	/	/	4.6	5.7	2.0
COc1ccc2ccccc2c1C1CC(=O)N2CN(C)CSC2=C1C#N (stereo not drawn)	-4.0	-5.3	71.2*	-1.5	-6.2	16.4
Cc1ccc(C2C(C#N)=C(N)Oc3n[nH]c(-c4ccccc4)c32)o1 (stereo not drawn)	45.2*	-14.2	/	-2.4	9.0	13.0
C=CCn1c(=S)[nH]c2nc3c(cc2c1=O)CCCC3	5.5	-1.4	7.5	1.2	-1.8	-7.5
CC(C)(C)C(=O)NC1=NN(c2c(Cl)cc(Cl)cc2Cl)C(=O)C1	14.0	-9.8	67.6*	1.1	1.1	-0.6
CCOc1ccc(N2CSC3=C(C#N)C(c4ccco4)CC(=O)N3C2)cc1 (stereo not drawn)	30.9	0.3	37.1	14.7	-1.9	33.5*
CN(C)CCNc1ccc2nnn3c4ccc(O)cc4c(=O)c1c23	/	/	/	2.5	4.0	2.2
Cc1sc2nc(CSCC(=O)N(CCC#N)c3ccccc3)[nH]c(=O)c2c1C	-1.0	-5.1	4.8	20.2*	-2.3	-1.3
